Test results taken from ChEMBL document CHEMBL1153852, “Steroidal lactones as inhibitors of 17beta-hydroxysteroid dehydrogenase type 5: chemical synthesis, enzyme inhibitory activity, and assessment of estrogenic and androgenic activities” (Eur J Med Chem, 2009).
The source made the active and inactive calls. No cut-off for these calls is given here.

How the values were obtained:
ZR-75-1 [1] = experiment: Antiestrogenic activity in human ZR-75-1 cells expressing estrogen receptor assessed as inhibition of estrogen-induced cell proliferation at 0.1 nM after 9 days relative to estrogen; assay type: functional, cell-based
ZR-75-1 [2] = experiment: Estrogenic activity in human ZR-75-1 cells expressing estrogen receptor assessed as estrogen-induced cell proliferation at 0.03 uM after 9 days relative to estrogen; assay type: functional, cell-based
Outline: (§1)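 ZR-75-1 cells are resuspended in phenol red-free RPMI 1640 with 5% dextran-charcoal-treated FBS and seeded at 10,000 cells/well. After 3 days of adhesion, lactones from ethanol stocks are added alone or with E2 (0.1 nM). Cells grow 9 days at 37 °C in 5% CO2, with medium changed every 2–3 days. DNA is measured by DABA fluorescence; E2-induced growth is set to 100%.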

ZR-75-1 [3] = experiment: Estrogenic activity in human ZR-75-1 cells expressing estrogen receptor assessed as estrogen-induced cell proliferation at 1 uM after 9 days relative to estrogen; assay type: functional; outline: as §1
[4] = target: T1, 17-beta-hydroxysteroid dehydrogenase type 3 (Homo sapiens) (UniProt P37058); experiment: Inhibition of human 17beta-HSD3 expressed in HEK293 cells assessed as enzyme-mediated transformation of [14C]-4-androstene-3,17-dione in to [14C]-testosterone at 1 uM; assay type: cell-based
T1 sequence (whole entry): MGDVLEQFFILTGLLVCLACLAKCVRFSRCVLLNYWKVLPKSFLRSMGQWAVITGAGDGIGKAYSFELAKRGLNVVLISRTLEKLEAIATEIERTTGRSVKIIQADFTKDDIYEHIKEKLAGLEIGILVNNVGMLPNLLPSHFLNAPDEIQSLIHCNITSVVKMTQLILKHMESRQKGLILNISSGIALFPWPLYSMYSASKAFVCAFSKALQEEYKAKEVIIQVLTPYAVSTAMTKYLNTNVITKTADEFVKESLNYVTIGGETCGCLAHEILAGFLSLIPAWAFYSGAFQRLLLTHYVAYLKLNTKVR

[5] = target: T1, 17-beta-hydroxysteroid dehydrogenase type 3 (Homo sapiens); experiment: Inhibition of human 17beta-HSD3 expressed in HEK293 cells assessed as enzyme-mediated transformation of [14C]-4-androstene-3,17-dione in to [14C]-testosterone at 0.1 uM; assay type: cell-based
[6] = target: T2, Aldo-keto reductase family 1 member C3 (Homo sapiens) (UniProt P42330); experiment: Inhibition of human 17beta-HSD5 expressed in HEK293 cells assessed as enzyme-mediated transformation of [14C]-4-androstene-3,17-dione in to [14C]-testosterone at 3 uM after 18 hrs; assay type: cell-based
T2 sequence (whole entry): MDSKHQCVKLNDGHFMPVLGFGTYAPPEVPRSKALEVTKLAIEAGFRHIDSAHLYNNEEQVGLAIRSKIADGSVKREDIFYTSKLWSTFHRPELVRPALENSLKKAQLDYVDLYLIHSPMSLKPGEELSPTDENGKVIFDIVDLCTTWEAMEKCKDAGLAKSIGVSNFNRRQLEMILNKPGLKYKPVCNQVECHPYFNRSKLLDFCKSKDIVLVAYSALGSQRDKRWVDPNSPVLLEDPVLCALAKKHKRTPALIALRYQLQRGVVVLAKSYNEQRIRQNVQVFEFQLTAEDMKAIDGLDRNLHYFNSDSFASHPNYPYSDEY
Outline: (§2)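 Intact HEK-293 cells stably over-expressing human 17β-HSD5, in freshly changed culture medium. [14C]-4-androstene-3,17-dione is added at 100 nM with inhibitor from an ethanolic solution; controls get ethanol only. After 18 h the conversion to [14C]-T is measured.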

[7] = target: T2, Aldo-keto reductase family 1 member C3 (Homo sapiens); experiment: Inhibition of human 17beta-HSD5 expressed in HEK293 cells assessed as enzyme-mediated transformation of [14C]-4-androstene-3,17-dione in to [14C]-testosterone at 0.3 uM after 18 hrs; assay type: cell-based; outline: as §2
[8] = target: T3, 17-beta-hydroxysteroid dehydrogenase type 1 (Homo sapiens) (UniProt P14061); experiment: Inhibition of human 17beta-HSD1 expressed in HEK293 cells assessed as enzyme-mediated transformation of [14C]-E1 in to [14C]-E2 at 0.1 uM; assay type: cell-based
T3 sequence (whole entry): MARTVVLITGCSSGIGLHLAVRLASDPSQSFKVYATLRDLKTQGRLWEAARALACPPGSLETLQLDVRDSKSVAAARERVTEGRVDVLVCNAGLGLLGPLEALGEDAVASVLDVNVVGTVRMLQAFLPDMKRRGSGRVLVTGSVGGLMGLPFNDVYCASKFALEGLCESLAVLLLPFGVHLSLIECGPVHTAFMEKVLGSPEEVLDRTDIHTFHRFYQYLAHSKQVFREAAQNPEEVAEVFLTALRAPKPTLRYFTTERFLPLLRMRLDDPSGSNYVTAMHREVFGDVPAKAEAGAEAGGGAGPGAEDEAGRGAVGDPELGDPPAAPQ

[9] = target: T4, Aldo-keto reductase family 1 member C3 (Homo sapiens, UniProt P42330); experiment: Inhibition of human 17beta-HSD5 expressed in HEK293 cells assessed as enzyme-mediated transformation of [14C]-4-androstene-3,17-dione in to [14C]-testosterone after 18 hrs; assay type: cell-based
T4 sequence (P42330 whole entry): T2 sequence (whole entry)
Outline: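 Intact HEK-293 cells stably over-expressing human 17β-HSD5, in fresh culture medium. [14C]-4-androstene-3,17-dione 0.1 μM with inhibitor added in ethanol (ethanol alone as control), 18 h.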

[10] = target: T3, 17-beta-hydroxysteroid dehydrogenase type 1 (Homo sapiens); experiment: Inhibition of human 17beta-HSD1 expressed in HEK293 cells assessed as enzyme-mediated transformation of [14C]-E1 in to [14C]-E2 at 1 uM; assay type: cell-based
Mus musculus [11] = species: Mus musculus; experiment: Androgenic activity in mouse SC115 cells expressing androgen receptor assessed as DHT-induced cell proliferation at 0.1 uM after 10 days relative to DHT; assay type: functional, cell-based
Outline: (§3)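 SC115 Shionogi clone selected for DHT sensitivity, in MEM with 2% dextran-charcoal-treated FCS, seeded at 20,000 cells/well. After 24 h the medium is renewed and lactones added at 0.1 and 1, without DHT. Final ethanol is 0.01%. Cells are grown 10 days at 37 °C in 5% CO2, with medium changed every 3–4 days. DNA is measured by DABA fluorescence; DHT-stimulated growth is set to 100%.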

[12] = Antiandrogenic activity in mouse SC115 cells expressing androgen receptor assessed as inhibition of DHT-induced cell proliferation at 1 uM after 10 days relative to DHT; assay type: functional; conditions: 240 h
Outline: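 SC115 Shionogi clone chosen for high DHT sensitivity; plated at 20,000 cells/well in MEM with 2% dextran-coated charcoal-treated FCS. After 24 h, medium changed and compound (0.1 or 1 μM) added with 0.3 nM DHT; ethanol 0.01% final. 10 days at 37 °C, medium changed every 3–4 days. Growth read as DNA content (DABA fluorescence); DHT-stimulated growth set to 100%; triplicates, mean ± SEM.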

Mus musculus [13] = species: Mus musculus; experiment: Androgenic activity in mouse SC115 cells expressing androgen receptor assessed as DHT-induced cell proliferation at 1 uM after 10 days relative to DHT; assay type: functional, cell-based; outline: as §3

## CCCCN(C)C(=O)CCCCCCCCCC[C@@H]1Cc2cc(O)ccc2[C@H]2CC[C@]3(C)[C@@H](O)[C@H](Cl)C[C@H]3[C@H]12
ZR-75-1 [1]
  Activity: Active
ZR-75-1 [2]
  Activity: inactive
ZR-75-1 [3]
  Activity: inactive

## C[C@]12CC[C@@H]3c4ccccc4CC[C@H]3[C@@H]1CC[C@@]21CCCC(=O)O1
[4]
  inhibition: 64%
[5]
  inhibition: 25%
[6]
  inhibition: 95%
[7]
  inhibition: 93%
[8]
  inhibition: 21%
[9]
  IC50: 10 nM
[10]
  inhibition: 21%

## CC(C)(O)C(=O)Nc1ccc([N+](=O)[O-])c(C(F)(F)F)c1 [HYDROXYFLUTAMIDE]
Mus musculus [11]
  Activity: inactive
[12]
  inhibition at 1 µM: 94%
Mus musculus [13]
  Activity: inactive
